Env fusion inh: inhibitors of HIV-1 Env-driven cell-cell fusion, primary screen, HeLa-JRFL effector, CEM21 target cells, luciferase; AID 651610, 2012; inhibition, % at 12.3 µM; hit rate 1.1% among 360,000;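 active = mean replicate inhibition score of at least 50 and every replicate individually at or above 50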;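 note: 0% = plate neutral controls and 100% = maraviroc near 300 nM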
GSIS activator: GLuc luminescence reporter in INS-1E cells, primary screen for activators of glucose-dependent secretion of insulin. hit rate 0.61% among 370,000. INS-1E GLuc reporter insulin secretion, 2-3 h. activation, % at 16.6 µM;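 active = lowest replicate activation of at least 40%, so every replicate reaches that level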;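 note: 0% = median of neutral control wells and 100% = median of IBMX positive control wells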
CDK5 inh: inhibitors of human CDK5/p35 kinase, primary screen, biochemical, single concentration | inhibition, % at 10 µM | Recombinant CDK5/p35, ADP-Glo luminescence, 60 min | AID 488839, 2010 | hit rate 0.01% among 330,000 | Cyclin-dependent kinase 5 (Homo sapiens) + Cyclin-dependent kinase 5 activator 1 (Homo …;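 active = highest replicate inhibition of at least 50% and at least 75% of replicates reaching 50%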;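 note: plate controls were DMSO neutral control for no effect and GW8510 at 10 µM for full effect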
Target sequence (Q00535 whole entry, looked up): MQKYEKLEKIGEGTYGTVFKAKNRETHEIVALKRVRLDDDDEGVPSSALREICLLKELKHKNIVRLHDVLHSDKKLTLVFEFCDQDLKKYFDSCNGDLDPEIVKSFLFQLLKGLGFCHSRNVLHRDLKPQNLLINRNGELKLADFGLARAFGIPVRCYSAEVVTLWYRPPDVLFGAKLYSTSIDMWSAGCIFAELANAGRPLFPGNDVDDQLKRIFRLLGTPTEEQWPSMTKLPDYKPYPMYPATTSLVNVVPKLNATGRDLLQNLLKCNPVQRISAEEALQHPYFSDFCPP
Target sequence (Q15078 whole entry, looked up): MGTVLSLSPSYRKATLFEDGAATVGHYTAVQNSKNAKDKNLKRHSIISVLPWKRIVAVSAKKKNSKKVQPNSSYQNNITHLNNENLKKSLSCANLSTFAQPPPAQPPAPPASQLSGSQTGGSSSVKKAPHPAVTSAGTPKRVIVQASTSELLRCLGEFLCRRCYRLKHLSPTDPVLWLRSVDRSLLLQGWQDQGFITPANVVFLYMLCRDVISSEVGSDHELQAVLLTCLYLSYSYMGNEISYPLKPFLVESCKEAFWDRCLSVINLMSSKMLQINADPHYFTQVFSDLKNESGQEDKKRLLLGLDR
Cneo AK release: Cryptococcus neoformans cell lysis inducers, primary screen, AK release luminescence, single concentration; C. neoformans lysis, adenylate kinase release luminescence, 4 h; normalised: neutral wells 0, clomiphene wells 100; lysis activity, % at 15 µM; hit rate 0.2% among 360,000; AID 651654, 2012;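 active = mean lysis activity across replicates of at least 80%, whatever share of replicates individually reach that level; inactive = mean lysis activity below 80%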
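Test system: log-phase Cryptococcus neoformans yeast cells. Input: 5 × 10^6 yeast cells/mL. Medium: fresh YPD growth medium. Doses: single dose. Incubation: static 4 h at 37 °C with compound, 1 h detection. Measured by: luminescent adenylate kinase detection reagent. Read-out: signal increase indicating cell lysis. Benchmarks: Clomiphene.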
dFosB act: activators of delta FosB homodimer, primary screen, biochemical, fluorescence polarization, TAMRA-CDK5 oligo, single point; hit rate 0.99% among 340,000; AID 493131, 2011; purified delta FosB; percent of positive-control signal above neutral wells; activation, % at 25 µM;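 active = mean activation above about 17%, with every replicate also reaching it, limit read from the data, passing the limit was not always enough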
PAX8 reporter: inhibitors of PAX8-driven TPO luciferase reporter, primary screen, RMG-I cells, single concentration; SteadyGlo, 24 h; inhibition, % at 12.6 µM; hit rate 1.2% among 360,000; AID 652154, 2013;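 active = mean replicate inhibition at least 60% with every replicate also reaching 60%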;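 note: luciferase light reporting Pax8 driven TPO promoter activity; plate controls were median of neutral control wells for no effect and mitoxantrone controls for full effect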
Numbers without * were called inactive; [ ] = remark or other dose. In the library only some 2.9% were active in any assay of this set; here they are far more common.

What do the screens show for `C[C@@H]1CN([C@@H](C)CO)C(=O)Cc2cc(NS(=O)(=O)c3cccs3)ccc2O[C@H]1CN(C)S(=O)(=O)c1ccccc1`?
Env fusion inh: -11[16.7 µM]; GSIS activator: 15; Cneo AK release: 58; PAX8 reporter: 13

How did O=c1c2c(nc3c(-c4ccc(Cl)cc4)c[nH]n13)CCCC2 do in these assays?
Env fusion inh: 62*; CDK5 inh: 0; Cneo AK release: -1; dFosB act: -3; PAX8 reporter: 45

How did C[C@@H]1CN([C@@H](C)CO)C(=O)c2c(c3ccccc3n2C)-c2ccccc2CO[C@@H]1CN(C)Cc1ccc(-c2ccccc2)cc1 do in these assays?
GSIS activator: 22; PAX8 reporter: 63*

How did COc1ccc(S(=O)(=O)Nc2ccc3c(c2)C(=O)N([C@H](C)CO)C[C@H](C)[C@H](CN(C)Cc2ccc(C(F)(F)F)cc2)OCCCC[C@H](C)O3)cc1 do in these assays?
Env fusion inh: 47[16.7 µM]; GSIS activator: -20; Cneo AK release: 24; PAX8 reporter: 108*

What do the screens show for `CC(C)=CCC[C@H](C)CC1Cc2[nH]c(=S)[nH]c(=O)c2C(c2ccc(F)cc2)O1` (stereo not given in full)?
Env fusion inh: 10; GSIS activator: -27; Cneo AK release: 2; PAX8 reporter: -26

How did O=C(Nc1ccccc1)N1C[C@@H]2N[C@H](C1)[C@@H]2c1ccc(/C=C/c2ccccc2)cc1 do in these assays?
GSIS activator: 13; PAX8 reporter: 113*

How did CCC(=O)NC[C@@H]1[C@@H](c2ccc(C3=CCCC3)cc2)[C@H](CO)N1C(=O)C1CC1 do in these assays?
GSIS activator: 0; Cneo AK release: 0; PAX8 reporter: -26

Results for COc1ccc(S(=O)(=O)N(C)C[C@H]2OCCCC[C@@H](C)Oc3ccc(NC(=O)NC4CCCCC4)cc3C(=O)N([C@H](C)CO)C[C@@H]2C)cc1 ?
Env fusion inh: 7[16.7 µM]; GSIS activator: 6; Cneo AK release: -1; PAX8 reporter: 3

How did CCOc1ccc(N(CC(=O)NCCSCc2ccc(Cl)cc2)S(C)(=O)=O)cc1 do in these assays?
Env fusion inh: 80*; GSIS activator: 6; CDK5 inh: 1; Cneo AK release: 2; dFosB act: 3; PAX8 reporter: 28

What do the screens show for `CN1CCN(c2ccc(NC(=O)c3ccc(Oc4ccccc4)cc3)cc2)CC1`?
Env fusion inh: 23; GSIS activator: 50*; CDK5 inh: 0; Cneo AK release: 0; dFosB act: -2; PAX8 reporter: -13

What do the screens show for `CC(=O)N1CC(=O)N2[C@@H](CO)[C@H](c3ccc(-c4ccc(C#N)cc4)cc3)[C@@H]2C1`?
GSIS activator: 12

Results for O=C(c1cccc(F)c1)N1C[C@@H]2[C@H](c3ccccc31)[C@@H](CO)N2C(=O)c1ccccn1 ?
GSIS activator: 11; Cneo AK release: -2; PAX8 reporter: -7

How did OCCNc1nc(Nc2cccc(O)c2)nc2ccccc12 do in these assays?
Env fusion inh: 11; GSIS activator: 19; CDK5 inh: 3; dFosB act: 10; PAX8 reporter: -6

How did CCOC(=O)c1c(C)[nH]c(C)c1C(=O)CSc1nc2ccccc2c(=O)n1-c1ccc(Cl)cc1 do in these assays?
Env fusion inh: 10; GSIS activator: -30; CDK5 inh: 0; dFosB act: 0; PAX8 reporter: 11

How did Cc1ccn2c(=O)nc(SCC(=O)N3CCC(C)CC3)nc2c1 do in these assays?
Env fusion inh: 15; GSIS activator: -5; CDK5 inh: 0; Cneo AK release: 2; dFosB act: -2; PAX8 reporter: -4

Results for O=C(NC[C@@H]1CC[C@H]2[C@H](CN2Cc2cccc(Cl)c2)O1)C1CCC1 ?
Env fusion inh: -25[16.7 µM]; PAX8 reporter: -18

Results for COC(=O)C1=C(C)N(Cc2ccc(Cl)cc2)C(=S)NC1c1ccc(Cl)cc1 (stereo not given) ?
Env fusion inh: 61*; GSIS activator: 4; PAX8 reporter: -14

Results for CO[C@@H]1CN(C)C(=O)c2cc(NS(=O)(=O)c3ccc(-c4ccccc4)cc3)ccc2OC[C@H](C)NC[C@H]1C ?
Env fusion inh: -39[16.7 µM]; GSIS activator: -14; Cneo AK release: -3

What do the screens show for `Cc1ccc(S(=O)(=O)N2C[C@@H](O)COC[C@@H]3O[C@H](CC(=O)NCc4ccc5c(c4)OCO5)CC[C@H]32)cc1`?
Env fusion inh: 3[16.7 µM]; GSIS activator: -8; Cneo AK release: 109*; PAX8 reporter: 7

Results for CCCNC(=O)N1CC2(C1)CN(C(=O)CC1CC1)[C@H](CO)c1c2c2ccc(OC)cc2n1C ?
GSIS activator: 5

What do the screens show for `CO[C@@H]1CN(C)C(=O)c2ccc(NC(=O)c3ccc(-c4ccccc4)cc3)cc2OC[C@H](C)NC[C@@H]1C`?
Env fusion inh: 30[16.7 µM]; GSIS activator: 14; Cneo AK release: 0; PAX8 reporter: 65*

Results for COc1ccc(-c2sc3cc4c(cc3c2C#Cc2cncn2C)OCO4)cc1 ?
Env fusion inh: -12; GSIS activator: 15; CDK5 inh: 2; Cneo AK release: 0; dFosB act: 4; PAX8 reporter: 10

What do the screens show for `CCOc1ccc(NS(=O)(=O)c2ccc(C(=O)N(C)CCc3ccc(OC)c(OC)c3)cc2)cc1`?
Env fusion inh: 89*; GSIS activator: 4; CDK5 inh: 1; Cneo AK release: 2; dFosB act: -5; PAX8 reporter: 0

Results for Cc1ccc([N+](=O)[O-])cc1NC(=O)C(Sc1ccccc1)c1ccccc1 (stereo not given) ?
Env fusion inh: 67*; GSIS activator: -14; CDK5 inh: 0; dFosB act: 12; PAX8 reporter: 15

What do the screens show for `CCCC#Cc1ccc([C@@H]2[C@H]3CN(S(=O)(=O)c4ccccc4F)CCCCN3[C@H]2CO)cc1`?
GSIS activator: -2; Cneo AK release: 4; PAX8 reporter: 95*

How did CO[C@@H]1CN(C)C(=O)c2cc(NC(=O)c3nc4ccccc4s3)ccc2OC[C@H](C)N(Cc2cccnc2)C[C@H]1C do in these assays?
GSIS activator: -47

Results for CCCC#Cc1ccc([C@@H]2[C@@H](CO)N3C(=O)CN(C(=O)Nc4cccc(F)c4)C[C@@H]23)cc1 ?
GSIS activator: -7; PAX8 reporter: 33
